Results as given in ChEMBL document CHEMBL4340542, “Design, synthesis and biological evaluation of 4-aniline-thieno[2,3-d]pyrimidine derivatives as MNK1 inhibitors against renal cell carcinoma and nasopharyngeal carcinoma” (Bioorg Med Chem, 2019).
Calls of active or inactive are those of the source. The calls are words filed in the database; no cut-off is given here.

Tests used:
[1] = target: MAP kinase-interacting serine/threonine-protein kinase 1 (Homo sapiens, UniProt Q9BUB5); assay: Inhibition of human MNK1 using CREBtide substrate by gamma-[32P]-ATP competitive inhibition assay
Outline: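 Run as the Eurofins KinaseProfiler radiometric assay, competitive with γ-[32P]-ATP. IC50 taken as the mean of independent experiments; the footnote gives two.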

CNE = assay: Cytotoxicity against human CNE1 cells assessed as decrease in cell viability incubated for 24 hrs by MTT assay; format: functional, cell-based
Outline: (§1)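 IC50 from an 8–10 point concentration gradient by MTT assay. Panel covers renal cell carcinoma and nasopharyngeal carcinoma lines. Values are mean ± SD, n = 3.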

CNE-2 = assay: Cytotoxicity against human CNE2 cells assessed as decrease in cell viability incubated for 24 hrs by MTT assay; format: functional, cell-based; outline: as §1
SUNE1 = assay: Cytotoxicity against human SUNE1 cells assessed as decrease in cell viability incubated for 24 hrs by MTT assay; format: functional, cell-based; outline: as §1
Homo sapiens = species on record: Homo sapiens; assay: Cytotoxicity against human HNE1 cells assessed as decrease in cell viability incubated for 24 hrs by MTT assay; format: functional, cell-based; outline: as §1
A498 = assay: Cytotoxicity against human A498 cells assessed as decrease in cell viability incubated for 24 hrs by MTT assay; format: functional, cell-based; outline: as §1
CAKI-1 = assay: Cytotoxicity against human Caki1 cells assessed as decrease in cell viability incubated for 24 hrs by MTT assay; format: functional, cell-based; outline: as §1
786-0 = assay: Cytotoxicity against human 786-O cells assessed as decrease in cell viability incubated for 24 hrs by MTT assay; format: functional, cell-based; outline: as §1

Sequence of MAP kinase-interacting serine/threonine-protein kinase 1 (Q9BUB5 whole entry): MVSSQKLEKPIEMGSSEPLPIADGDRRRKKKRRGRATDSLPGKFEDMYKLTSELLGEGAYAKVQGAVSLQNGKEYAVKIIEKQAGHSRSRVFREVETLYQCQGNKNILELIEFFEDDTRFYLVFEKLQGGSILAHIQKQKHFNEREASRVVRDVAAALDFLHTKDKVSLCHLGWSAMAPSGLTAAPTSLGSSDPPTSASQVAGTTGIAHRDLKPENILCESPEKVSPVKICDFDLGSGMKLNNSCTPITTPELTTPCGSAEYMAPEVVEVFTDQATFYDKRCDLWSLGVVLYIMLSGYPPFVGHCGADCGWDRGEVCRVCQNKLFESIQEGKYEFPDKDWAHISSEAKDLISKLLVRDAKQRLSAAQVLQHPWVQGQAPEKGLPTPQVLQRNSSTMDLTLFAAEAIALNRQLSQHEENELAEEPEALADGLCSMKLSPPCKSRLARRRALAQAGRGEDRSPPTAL

SMILES	IC50 [1] [nM]	further results
COc1cc(F)ccc1Nc1ncnc2sc3c(c12)CCN(S(=O)(=O)c1ccc(F)cc1F)C3	930	
Cc1cccc(Nc2ncnc3sc4c(c23)CCN(C)C4)c1	2220	
Clc1ccc(Nc2ncnc3sc4c(c23)CCCC4)cc1	1620	
Fc1cc(Cl)ccc1Nc1ncnc2sc3c(c12)CCN(Cc1ccccc1)C3	1310	
CN1CCc2c(sc3ncnc(Nc4ccc(F)cc4F)c23)C1	1090	
COc1cc(F)ccc1Nc1ncnc2sc3c(c12)CCN(C(=O)OC(C)(C)C)C3	1340	
Brc1ccc(Nc2ncnc3sc4c(c23)CCCC4)cc1	1510	
COc1cccc(Nc2ncnc3sc4c(c23)CCN(S(=O)(=O)c2cccs2)C4)c1	2350	
Fc1ccc(Nc2ncnc3sc4c(c23)CCN(Cc2ccccc2)C4)c(Br)c1	1120	
COc1cccc(Nc2ncnc3sc4c(c23)CCN(S(=O)(=O)c2ccccc2[N+](=O)[O-])C4)c1	2020	
O=S(=O)(c1cccs1)N1CCc2c(sc3ncnc(Nc4ccc(Cl)cc4F)c23)C1	1360	
CC(C)(C)OC(=O)N1CCc2c(sc3ncnc(Nc4ccc(Cl)cc4)c23)C1	2240	
COc1ccc(S(=O)(=O)N2CCc3c(sc4ncnc(Nc5cccc(F)c5)c34)C2)cc1	1390	
Cc1ccc(Nc2ncnc3sc4c(c23)CCN(C(=O)OC(C)(C)C)C4)c(Br)c1	1700	
O=[N+]([O-])c1ccccc1S(=O)(=O)N1CCc2c(sc3ncnc(Nc4ccc(Br)cc4)c23)C1	1250	
COc1cc(F)ccc1Nc1ncnc2sc3c(c12)CCN(S(=O)(=O)c1ccccc1[N+](=O)[O-])C3	1100	
Fc1cccc(Nc2ncnc3sc4c(c23)CCN(Cc2ccccc2)C4)c1	2080	
O=[N+]([O-])c1ccccc1S(=O)(=O)N1CCc2c(sc3ncnc(Nc4ccc(Cl)cc4)c23)C1	1650	
Cc1cccc(Nc2ncnc3sc4c(c23)CCN(C(=O)OC(C)(C)C)C4)c1	2500	
O=S(=O)(c1cccs1)N1CCc2c(sc3ncnc(Nc4cccc(F)c4)c23)C1	1500	
COc1ccc(S(=O)(=O)N2CCc3c(sc4ncnc(Nc5cccc(Cl)c5)c34)C2)cc1	1400	
O=S(=O)(c1ccc(F)cc1F)N1CCc2c(sc3ncnc(Nc4ccc(Cl)cc4F)c23)C1	1540	
O=[N+]([O-])c1ccccc1S(=O)(=O)N1CCc2c(sc3ncnc(Nc4ccc(Cl)cc4F)c23)C1	1260	
CC(C)(C)OC(=O)N1CCc2c(sc3ncnc(Nc4cccc(F)c4)c23)C1	2190	
O=S(=O)(c1ccc(F)cc1F)N1CCc2c(sc3ncnc(Nc4ccc(Br)cc4)c23)C1	1730	

SMILES	IC50 [1] [nM]	further results
COc1cc(F)ccc1Nc1ncnc2sc3c(c12)CCN(Cc1ccccc1)C3	1000	
Cc1ccc(Nc2ncnc3sc4c(c23)CCN(S(=O)(=O)c2ccc(F)cc2F)C4)c(Br)c1	1680	
O=S(=O)(c1ccc(F)cc1F)N1CCc2c(sc3ncnc(Nc4ccc(F)cc4Br)c23)C1	1280	
Clc1cccc(Nc2ncnc3sc4c(c23)CCCC4)c1	2430	
Cc1ccc(Nc2ncnc3sc4c(c23)CCN(S(=O)(=O)c2cccs2)C4)c(Br)c1	1560	
COc1ccc(S(=O)(=O)N2CCc3c(sc4ncnc(Nc5ccc(Br)cc5)c34)C2)cc1	1070	Activity (CNE): Active; Activity (CNE-2): Active; Activity (SUNE1): Active; Activity (Homo sapiens): Active; Activity (A498): Active; Activity (CAKI-1): Active; Activity (786-0): Active
COc1cccc(Nc2ncnc3sc4c(c23)CCN(C)C4)c1	2290	
Brc1ccc(Nc2ncnc3sc4c(c23)CCN(Cc2ccccc2)C4)cc1	1690	
Cc1cccc(Nc2ncnc3sc4c(c23)CCN(S(=O)(=O)c2cccs2)C4)c1	2130	
O=S(=O)(c1cccs1)N1CCc2c(sc3ncnc(Nc4ccc(F)cc4Br)c23)C1	970	
COc1cccc(Nc2ncnc3sc4c(c23)CCN(C(=O)OC(C)(C)C)C4)c1	1950	
Clc1cccc(Nc2ncnc3sc4c(c23)CCN(Cc2ccccc2)C4)c1	2290	
CC(C)(C)OC(=O)N1CCc2c(sc3ncnc(Nc4ccc(Cl)cc4F)c23)C1	2160	
O=S(=O)(c1cccs1)N1CCc2c(sc3ncnc(Nc4ccc(Cl)cc4)c23)C1	1630	
Cc1cccc(Nc2ncnc3sc4c(c23)CCN(Cc2ccccc2)C4)c1	2110	
COc1ccc(S(=O)(=O)N2CCc3c(sc4ncnc(Nc5ccc(F)cc5F)c34)C2)cc1	830	Activity (CNE): Active; Activity (CNE-2): Active; Activity (SUNE1): Active; Activity (Homo sapiens): Active; Activity (A498): Active; Activity (CAKI-1): Active; Activity (786-0): Active
O=[N+]([O-])c1ccccc1S(=O)(=O)N1CCc2c(sc3ncnc(Nc4ccc(F)cc4Br)c23)C1	1160	
Cc1cccc(Nc2ncnc3sc4c(c23)CCCC4)c1	1790	
COc1cccc(Nc2ncnc3sc4c(c23)CCCC4)c1	1700	
CN1CCc2c(sc3ncnc(Nc4ccc(Br)cc4)c23)C1	1690	
CN1CCc2c(sc3ncnc(Nc4ccc(Cl)cc4)c23)C1	1820	
O=S(=O)(c1cccs1)N1CCc2c(sc3ncnc(Nc4ccc(F)cc4F)c23)C1	1460	
COc1ccc(S(=O)(=O)N2CCc3c(sc4ncnc(Nc5ccc(Cl)cc5F)c34)C2)cc1	1150	Activity (CNE): Active; Activity (CNE-2): Active; Activity (SUNE1): Active; Activity (Homo sapiens): Active; Activity (A498): Active; Activity (CAKI-1): Active; Activity (786-0): Active
COc1ccc(S(=O)(=O)N2CCc3c(sc4ncnc(Nc5ccc(C)cc5Br)c34)C2)cc1	1890	
O=S(=O)(c1ccc(F)cc1F)N1CCc2c(sc3ncnc(Nc4cccc(F)c4)c23)C1	2020	

Second part, led by results:

IC50 [1] [nM]	SMILES	further results
1880	COc1cccc(Nc2ncnc3sc4c(c23)CCN(S(=O)(=O)c2ccc(F)cc2F)C4)c1	
1220	COc1ccc(S(=O)(=O)N2CCc3c(sc4ncnc(Nc5ccc(Cl)cc5)c34)C2)cc1	
1100	O=S(=O)(c1ccc(F)cc1F)N1CCc2c(sc3ncnc(Nc4ccc(F)cc4F)c23)C1	
1620	CC(C)(C)OC(=O)N1CCc2c(sc3ncnc(Nc4ccc(F)cc4F)c23)C1	
2040	CN1CCc2c(sc3ncnc(Nc4cccc(F)c4)c23)C1	
1390	O=S(=O)(c1cccs1)N1CCc2c(sc3ncnc(Nc4ccc(Br)cc4)c23)C1	
1990	O=[N+]([O-])c1ccccc1S(=O)(=O)N1CCc2c(sc3ncnc(Nc4cccc(F)c4)c23)C1	
1100	Fc1ccc(Nc2ncnc3sc4c(c23)CCN(Cc2ccccc2)C4)c(F)c1	
1810	CC(C)(C)OC(=O)N1CCc2c(sc3ncnc(Nc4ccc(Br)cc4)c23)C1	
1410	COc1ccc(S(=O)(=O)N2CCc3c(sc4ncnc(Nc5cccc(C)c5)c34)C2)cc1	
1870	CN1CCc2c(sc3ncnc(Nc4cccc(Cl)c4)c23)C1	
1380	O=S(=O)(c1cccs1)N1CCc2c(sc3ncnc(Nc4cccc(Cl)c4)c23)C1	
1570	Cc1ccc(Nc2ncnc3sc4c(c23)CCN(Cc2ccccc2)C4)c(Br)c1	
1000	COc1ccc(S(=O)(=O)N2CCc3c(sc4ncnc(Nc5ccc(F)cc5Br)c34)C2)cc1	Activity (CNE): Active; Activity (CNE-2): Active; Activity (SUNE1): Active; Activity (Homo sapiens): Active; Activity (A498): Active; Activity (CAKI-1): Active; Activity (786-0): Active
1470	CN1CCc2c(sc3ncnc(Nc4ccc(F)cc4Br)c23)C1	
1650	Cc1ccc(Nc2ncnc3sc4c(c23)CCN(S(=O)(=O)c2ccccc2[N+](=O)[O-])C4)c(Br)c1	

IC50 [1] [nM]	SMILES	further results
2180	Fc1cccc(Nc2ncnc3sc4c(c23)CCCC4)c1	
1650	Cc1ccc(Nc2ncnc3sc4c(c23)CCN(C)C4)c(Br)c1	
1080	O=[N+]([O-])c1ccccc1S(=O)(=O)N1CCc2c(sc3ncnc(Nc4ccc(F)cc4F)c23)C1	
2400	Cc1cccc(Nc2ncnc3sc4c(c23)CCN(S(=O)(=O)c2ccc(F)cc2F)C4)c1	
1500	O=S(=O)(c1ccc(F)cc1F)N1CCc2c(sc3ncnc(Nc4ccc(Cl)cc4)c23)C1	
1740	O=S(=O)(c1ccc(F)cc1F)N1CCc2c(sc3ncnc(Nc4cccc(Cl)c4)c23)C1	
1640	O=[N+]([O-])c1ccccc1S(=O)(=O)N1CCc2c(sc3ncnc(Nc4cccc(Cl)c4)c23)C1	
940	COc1cc(F)ccc1Nc1ncnc2sc3c(c12)CCN(S(=O)(=O)c1cccs1)C3	
2140	COc1ccc(S(=O)(=O)N2CCc3c(sc4ncnc(Nc5cccc(OC)c5)c34)C2)cc1	
1720	CC(C)(C)OC(=O)N1CCc2c(sc3ncnc(Nc4ccc(F)cc4Br)c23)C1	
2060	Cc1cccc(Nc2ncnc3sc4c(c23)CCN(S(=O)(=O)c2ccccc2[N+](=O)[O-])C4)c1	
1850	CN1CCc2c(sc3ncnc(Nc4ccc(Cl)cc4F)c23)C1	
2170	CC(C)(C)OC(=O)N1CCc2c(sc3ncnc(Nc4cccc(Cl)c4)c23)C1	
1920	COc1cccc(Nc2ncnc3sc4c(c23)CCN(Cc2ccccc2)C4)c1	
930	COc1cc(F)ccc1Nc1ncnc2sc3c(c12)CCN(C)C3	
1540	Clc1ccc(Nc2ncnc3sc4c(c23)CCN(Cc2ccccc2)C4)cc1	
